XiGFP reactiv = reactivates the inactive X chromosome in mouse fibroblasts; XiGFP mouse fibroblasts, % GFP-positive cells imaging, 3 d; cells co-treated with 5-aza-dC sensitizer; scaled so ellipticine positive control = 100%; 0.055% of 360,000 active; AID 743238; activation, % at 7.58 µM;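 active = mean normalized replicate activation at least 10% and every replicate at or above 10%; inconclusive = only one of the two criteria met; inactive = mean below 10% and not all replicates reach 10%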
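Schedule: 3 d treatment, 15 min room-temperature fixation; system: 68-5-11 XiGFP fibroblast line; buffer or medium: DMEM plus 5-aza-dC sensitizer; control set: ellipticine 6 µM positive control; compound: one concentration, pinned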
MITF act = activators of MITF-driven TRPM1 promoter activity in SK-MEL-5 cells; activation, % at 12.5 µM; 0.75% of 300,000 active; AID 588334; SK-MEL-5 TRPM1-promoter luciferase, 24 h; % of positive control, neutral wells = 0;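 active = mean activation of at least 80% with every replicate also reaching 80%; inconclusive = mean reaches 80% but some replicate falls short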
Vif inh = HIV Vif inhibition; HEK293T cells, Vif self-association by quenched fluorescence, imaging, 24 h; inhibition, % at 7.49 µM; 0.35% of 340,000 active; AID 602346; in the data active = inhibition above about 50%, passing the limit was not always enough; inconclusive = no clear call, values can overlap the other calls; inactive = below about 31%
Wnt act = activators of Wnt/beta-catenin signaling. Wnt/beta-catenin reporter cell assay, activator, plate reader. activation, % at 9.35 µM. 1.2% of 300,000 active. AID 743398; in the data active = activation above about 30%, passing the limit was not always enough; inconclusive = no clear call, values can overlap the other calls
esBAF inh = SWI/SNF esBAF complex inhibition. AID 602393. 2% of 350,000 active. reporter increase, % at 12.5 µM. mouse ES cells, Bmi1-luciferase knock-in reporter, 24 h; 100% = twice the neutral-well signal; in the data active = activation above about 40%; inconclusive = no clear call, values can overlap the other calls;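 also: a rise in the Bmi1 reporter signal indicates esBAF inhibition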
Hits are given with their value; i = inactive; ? = inconclusive; nt = not tested or not shown. Most compounds without a hit are left out; they make up all but 2.6% or so of the library.

SMILES	XiGFP reactiv	MITF act	Vif inh	Wnt act	esBAF inh
Cc1cccc(/C=N/Nc2nncc3ccccc23)c1	i	i	i	i	i
c1ccc(Cn2c(-c3ccco3)nc3nc4ccccc4nc32)cc1	nt	90.0	i	37.6	nt
Cc1cccc(-c2nnc(NC(=O)c3cccs3)s2)c1	i	i	i	i	47
CC(C)(C)NCC(O)COc1ccccc1C1CCCC1 (centres undefined)	i	i	51.6	i	i
CCCNC(=O)N1C[C@@H](C)[C@H](OC)CN(C)C(=O)c2ccc(NS(=O)(=O)CC(F)(F)F)cc2OC[C@@H]1C	i	nt	nt	nt	i
CC(C)CC#Cc1ccc([C@@H]2[C@@H](CO)N3C(=O)CN(C(=O)NC4CCCC4)C[C@@H]23)cc1	i	nt	nt	nt	nt
CC(C)CC#Cc1ccc2c(c1)O[C@@H](CN(C)C)[C@H](C)CN([C@@H](C)CO)S2(=O)=O	i	nt	nt	nt	i
CO[C@@H]1CN(C)C(=O)c2ccc(NC(=O)C3CCCC3)cc2OC[C@H](C)N(S(C)(=O)=O)C[C@H]1C	i	nt	nt	nt	i
Cc1nn(C)cc1CN(C)Cc1ccc(OCC(O)CN2CCCCC2)cc1 (centres undefined)	i	i	64	i	nt
CC(C#Cc1ccc2c(c1)COc1c3ccccc3nn1-2)OC(C)(C)C (centres undefined)	i	95	nt	i	104
C[C@@H]1CN([C@H](C)CO)C(=O)c2cc(NC(=O)CCN3CCOCC3)ccc2O[C@H]1CN(C)CC1CCCCC1	i	nt	nt	nt	i
Cc1ccc(S(=O)(=O)Nc2ccc3c(c2)C(=O)N([C@H](C)CO)C[C@@H](C)[C@@H](CN(C)C(=O)Nc2ccccc2)OCCCC[C@@H](C)O3)cc1	i	nt	nt	nt	i
CCc1ccc(NC(=S)N2CCCC2)cc1	i	i	i	i	49
C(=NN1CCCCCC1)c1ccccc1	i	i	i	i	nt
O=C(NCC[C@@H]1CC[C@H](NC(=O)C2CCCCC2)[C@H](CO)O1)c1ccc(F)cc1	i	nt	nt	nt	i
CC(C)(C)c1ccc(NC(=O)c2ccccc2)c([N+](=O)[O-])c1	i	i	i	75	i
Cc1nc(SCc2ccc(Br)cc2)[nH]c(=O)c1C	nt	i	52	i	nt
CC(C)c1ccc(NC(=O)C2CC3CCC2C3)cc1 (centres undefined)	i	nt	i	i	57
CCn1c(SC(C)C)nnc1-c1cc(-c2ccccc2)sc1N	nt	nt	i	i	68
O=C(CN1CCOCC1)N[C@H]1CC[C@H](CCNS(=O)(=O)c2ccccc2F)O[C@@H]1CO	i	nt	nt	nt	i
O=C(Oc1c(CN2CCOCC2)cc(Cl)c2cccnc12)c1ccccc1Br	i	i	i	i	i
CCC(=O)N1CCN(c2ccc(NC(=O)c3cc4ccccc4o3)cc2Cl)CC1	nt	i	i	i	i
COC(=O)CCN(C(=O)c1ccc(Cl)c([N+](=O)[O-])c1)c1ccccn1	i	i	i	33	nt
CCOC(=O)c1cc2c(s1)-c1c(C)cccc1OC2	i	nt	i	i	64.2
COc1ccc(S(=O)(=O)Nc2ccc3c(c2)C(=O)N([C@H](C)CO)C[C@@H](C)[C@H](CN(C)C(=O)C2CCCCC2)OCCCC[C@H](C)O3)cc1	i	nt	nt	nt	i
SMILES	XiGFP reactiv	MITF act	Vif inh	Wnt act	esBAF inh
O=C1/C(=C/c2ccccc2)CCC1C1CCCC1 (centres undefined)	i	i	i	i	i
COC(=O)c1ccccc1NC(=O)c1sc(Cl)nc1C	i	i	i	i	i
Cc1nc(SCCc2ccccc2)[nH]c(=O)c1C	nt	i	i	nt	50
CCCCCn1cnc2sc(-c3ccccc3)cc2c1=O	nt	106.9	i	i	81.5
CC1(C)CCN2CCC(C)(C)c3c(O)ccc1c32	80.1	nt	nt	i	i
CCC(=O)N1N=C(c2cccs2)CC1c1ccc(C)cc1 (centres undefined)	i	i	i	i	i
O=C(N[C@H]1C=C[C@@H](CC(=O)N2CCc3ccccc3C2)O[C@H]1CO)C1CC1	i	nt	nt	nt	i
COc1ccc(OC)c(NC(=O)COC(=O)c2n[nH]c3ccccc23)c1	i	i	i	i	i
C[C@@H]1CN([C@H](C)CO)C(=O)c2cc(NS(=O)(=O)c3ccc(F)cc3)ccc2O[C@@H]1CN(C)Cc1ccc(C(=O)O)cc1	i	nt	nt	nt	i
COc1cccc(S(=O)(=O)Nc2ccc3c(c2)[C@H]2C[C@@H](CC(=O)N(C)C)O[C@H](CO)[C@H]2O3)c1	i	nt	nt	nt	i
Cc1cc(C(=O)COC(=O)c2ccc(N)c([N+](=O)[O-])c2)c(C)n1Cc1ccc2c(c1)OCO2	i	i	i	37	89
CC(C)(C)c1[nH]nc2c1C(C1C=CCCC1)C(C#N)=C(N)O2 (centres undefined)	nt	nt	i	nt	i
CC(=O)Nc1ccc(NC(=O)c2ccc(-c3ccccc3Cl)o2)cc1	i	i	nt	i	43
COc1cc(C2C3=C(CC(C)(C)CC3=O)Nc3c2c(=O)[nH]c(=O)n3Cc2ccccc2)ccc1O (centres undefined)	i	i	i	33	nt
